# Screening data (PubChem BioAssay)
# KCNQ1 block = inhibitors of human KCNQ1 potassium channel; P51787; CHO-K1 KCNQ1, FluxOR thallium flux fluorescence; active compounds read high; B-score at 10 µM; 310,000 compounds, 1.3% hits; AID 2642;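 active means compounds whose thallium flux B-score, printed positive for inhibition, exceeds three library SD while starting fluorescence stays within three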;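 further: channel opened by potassium depolarization with thallium stimulus after 20 min compound exposure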
# hERG rescue = compounds protecting human hERG from proarrhythmic drug block. 310,000 compounds, 0.51% hits. AID 1511. activation (rescue from dofetilide block), less the hit threshold, % at 10 µM. CHO-hERG, FluxOR thallium flux, dofetilide IC70 present. Q12809;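 active means activation above the mean of controls blocked by dofetilide plus 5 SD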;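 further: thallium influx through hERG after potassium depolarization seen as dye fluorescence rise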
# KCNK9 inh = inhibitors of human KCNK9 two-pore domain potassium channel; HEK293 KCNK9, FluxOR thallium flux fluorescence; active compounds read low; B-score at 10 µM; Q9NPC2; 310,000 compounds, 1.2% hits;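 active means ratio B-score over 3 SD below the library mean, with starting fluorescence within 5 SD of its mean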;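 further: negative B-score means less thallium flux so channel inhibition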
# Target sequence (Q9NPC2 whole entry, looked up, the tested form may be a part): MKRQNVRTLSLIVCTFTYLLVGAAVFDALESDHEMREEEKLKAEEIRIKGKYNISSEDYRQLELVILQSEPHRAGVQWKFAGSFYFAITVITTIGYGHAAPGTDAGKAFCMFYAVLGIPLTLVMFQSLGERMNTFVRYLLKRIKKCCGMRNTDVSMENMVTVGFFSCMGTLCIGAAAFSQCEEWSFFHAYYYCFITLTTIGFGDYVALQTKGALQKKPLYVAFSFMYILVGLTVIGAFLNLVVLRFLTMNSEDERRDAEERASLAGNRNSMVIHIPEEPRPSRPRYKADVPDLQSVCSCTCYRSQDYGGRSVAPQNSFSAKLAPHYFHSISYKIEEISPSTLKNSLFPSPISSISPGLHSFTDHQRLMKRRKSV
# KCNQ1 pot = potentiates or activates the human KCNQ1 potassium channel | B-score at 10 µM | AID 2648 | CHO-K1 KCNQ1, thallium flux FluxOR fluorescence; active compounds read high | 310,000 compounds, 0.35% hits;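 active means fluorescence ratio B-score, a plate-corrected score, at least three library SD, with initial intensity B-score within 5 SD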
#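 Assay system: CHO-K1 cells stably expressing KCNQ1; Medium: assay buffer with matched DMSO; Also added: K+/Tl+ depolarizing stimulus; Dosing: single dose; Timing: dye 90 min, compound 20 min, room temperature; Measured by: kinetic FluxOR thallium fluorescence, 10-s 1-Hz baseline, 110-s post-stimulus read; Read-out: peak-minus-minimum fluorescence over initial fluorescence, negative-control normalized, B-scored.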
# KCNK3 block = human KCNK3 channel inhibition, primary screen. O14649. CHO-KCNK3 thallium flux, FluxOR fluorescence; active compounds read low. B-score at 10 µM. 340,000 compounds, 0.84% hits. AID 602410;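 active means B-score under library mean minus 4 SD, starting fluorescence ratio at most library mean plus 5 SD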;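 further: more negative B-score means stronger inhibition of thallium flux through KCNK3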
# KCNK9 inh conf = human KCNK9 inhibitor confirmation. inhibition, % at 10 µM. 4,900 compounds, 43% hits. shares compounds with KCNK9 inh. AID 492992. HEK293 KCNK9 cells, FluxOR thallium flux fluorescence;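 active means thallium signal inhibited by more than 5 SD of the compound-free buffer control wells, on both duplicate plates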;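 further: 0% = assay buffer control wells without compound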
# Kir2-1 spec = mouse Kir2.1 off-target activity of KCNK9 modulators. 4,900 compounds, 4% hits. inhibition, % at 10 µM. shares compounds with KCNK9 inh. AID 492993. Kir2.1 cells, FluxOR thallium flux fluorescence;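 active means thallium signal drop more than 5 SD beyond the mean of the no-compound control wells, seen in both duplicate plates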;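 further: signal is fluorescence rise after thallium addition divided by baseline fluorescence; plate controls were assay buffer only for no effect and full block by chlorpromazine control for full effect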
# KCNK9 uninduced = non-induced cell nonspecific activity of KCNK9 modulators; non-induced KCNK9-HEK293, FluxOR thallium flux; inhibition, % at 10 µM; shares compounds with KCNK9 inh; 4,900 compounds, 40% hits;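 active means thallium signal drop beyond 5 SD of the untreated control mean, on both duplicate plates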;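 further: plate controls were buffer only IC0 wells for no effect and SID17386958 at its maximal inhibitory level for full effect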
# KCNK3 inh conf = human KCNK3 channel inhibition, confirmation assay; shares compounds with KCNK3 block; CHO-KCNK3 thallium flux, FluxOR fluorescence; 0% buffer, 100% carvedilol maximal block; ratio percent of control, % at 10 µM; 2,400 compounds, 99% hits; AID 651638;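 active means ratio percent of control, averaged over triplicates, above buffer control mean plus 5 SD, cut at about 64% in these data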;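 further: ratio is the fluorescence rise from min to max over baseline after thallium stimulus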
# KCNK3 uninduced = counter-screen for KCNK3 inhibitors: effect in non-induced cells. shares compounds with KCNK3 block. non-induced KCNK3 parental cells, FluxOR thallium flux; active compounds read low. thallium flux ratio (lower = more inhibition) at 10 µM. 2,400 compounds, 40% hits;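 active means thallium flux ratio, averaged over three wells, more than 5 SD below the buffer control mean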;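 further: host cells are CHO cells without KCNK3 induction; ratio is peak minus trough fluorescence over baseline then normalized to buffer controls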
# The depositor's hits bear a star; i = inactive; / = no result shown. Compounds with a hit are over-represented: about 3.1% of the library has one in this group of screens.
SMILES,KCNQ1 block,hERG rescue,KCNK9 inh,KCNQ1 pot,KCNK3 block,KCNK9 inh conf,Kir2-1 spec,KCNK9 uninduced,KCNK3 inh conf,KCNK3 uninduced
CC(C)C(c1nnnn1C(C)(C)C)N1CCN(c2cccc(Cl)c2)CC1 (centres undefined),i,-7.0,-12*,i,-10*,58.5%*,i,36.5%*,126.0*,0.151*
CCc1ccc(NC(=O)CN(N=Nc2nonc2C)c2nonc2C)cc1,i,-14.2,-8.99*,i,-11.4*,64.0%*,i,33.5%*,115.3*,i
CC(C)(C)OC(=O)N1CCN(c2ccc(CNC(=O)c3ccc(Cl)cc3)cc2)CC1,i,-2.1,i,i,i,i,i,i,/,/
CCCc1nc(SCC(=O)c2ccc(OC)cc2)c2ccccc2n1,i,-8.2,-18.6*,i,-10.9*,78.0%*,i,27.0%*,107.7*,0.158*
CCOc1ccccc1OCCOc1ccccc1CC,i,-7.5,i,i,i,i,i,i,/,/
O=C(N/N=C/c1ccc(N2CCOCC2)cc1)c1ccccc1OCCOc1ccccc1,7*,-7.2,-11.9*,i,-11.4*,30.0%*,i,26.0%*,101.3*,i
COc1cccc(/C=C2\SC(=S)N(CC3CCCO3)C2=O)c1 (centres undefined),i,-6.8,i,i,i,i,i,i,/,/
CC(C)CC(=O)C1CCCN(C(=O)c2ccc3oc(Cc4ccccc4)nc3c2)C1 (centres undefined),i,-5.8,i,i,i,i,i,i,/,/
Cc1ccc(NC(=O)c2cccc3c2C(=O)N(C2CCCCC2)C3)cc1,i,-9.6,-9.56*,i,-9.41*,32.0%*,i,26.0%*,117.3*,i
O=C(Nc1cccc(-c2nnc(-c3ccccc3)o2)c1)C1CCCCC1,i,-5.2,-8.77*,i,-10.9*,34.0%*,i,30.0%*,95.7*,i
Cc1cc(-c2ccc(C(C)C)c(S(=O)(=O)N3CCC(C)CC3)c2)on1,15*,-5.5,-17*,i,-16.6*,66.5%*,i,53.0%*,74.7*,i
Cc1cc(C)cc(NC(=O)c2cccn2-c2ncc(C(F)(F)F)cc2Cl)c1,i,-8.2,i,i,i,i,i,i,/,/
Cc1cc(C(=O)N/N=C/c2ccc(-c3cccc(Br)c3)o2)n[nH]1,i,-14.4,-17.1*,i,-11.1*,44.0%*,i,i,87.3*,i
Brc1ccc(CNc2cc3c(cc2Br)OCCO3)cc1,i,-3.4,-9.13*,i,i,28.5%*,i,42.0%*,103.3*,i
CC1CCCC1/C(=N/O)c1ccccc1 (centres undefined),i,-6.3,i,i,i,/,/,/,/,/
Cc1ccc(C(c2nnnn2C2CCCCC2)N(C)C2CCCCC2)cc1 (centres undefined),i,-5.5,-9.39*,i,i,i,i,43.0%*,117.0*,0.131*
O=S(=O)(c1cc(Cl)ccc1Cl)N1CCN(Cc2ccc3c(c2)OCO3)CC1,i,-8.7,i,i,-9.71*,i,i,26.5%*,112.7*,0.159*
COc1ccc(OC)c(-c2csc(NC(=O)Cc3ccccc3OC)n2)c1,i,-3.2,-16*,i,-12.8*,i,i,40.0%*,89.3*,i
COc1ccc(-c2[nH]ncc2/C=C(/C#N)C(=O)NC2CCCCC2)cc1,i,-9.6,i,i,i,i,i,i,/,/
CNC(=O)Nc1cccc(-c2cc(-c3c(Cl)cccc3Cl)no2)c1,i,-9.0,-15.1*,i,-17.2*,54.0%*,i,44.0%*,122.3*,0.157*
COc1cc(CN2CCCC(N3CCN(c4ccccc4C)CC3)C2)cc(Cl)c1O (centres undefined),i,-6.6,i,i,i,i,i,i,/,/
Cc1ccc(C(=O)CCCn2nnc(-c3cccnc3)n2)cc1C,i,-5.1,i,i,i,i,i,i,/,/
CSc1ccc(C(=O)C2CCCN(C(=O)c3cc4cc(F)ccc4[nH]3)C2)cc1 (centres undefined),i,-10.9,i,i,i,i,i,i,/,/
CC1(C)Oc2ccc(C(=O)NC3CCCCC3)cc2N(CC#N)C1=O,i,-4.1,i,i,i,/,/,/,/,/
CC(=O)Nc1cccc(-c2cc(-c3c(Cl)cccc3Cl)no2)c1,i,-9.4,-11.2*,i,-14.8*,53.5%*,i,39.0%*,109.0*,0.153*
SMILES,KCNQ1 block,hERG rescue,KCNK9 inh,KCNQ1 pot,KCNK3 block,KCNK9 inh conf,Kir2-1 spec,KCNK9 uninduced,KCNK3 inh conf,KCNK3 uninduced
COc1ccccc1C(CCN(Cc1cccs1)C(C)=O)c1ccco1 (centres undefined),i,-13.5,-9.32*,i,-13.3*,40.0%*,i,33.5%*,105.3*,i
CCOC(=O)c1c(C)oc2c1cc(O)c1ccccc12,i,-1.4,i,i,i,/,/,/,/,/
COc1ccccc1NC(=O)c1ccc(COc2ccccc2Br)o1,i,-7.3,-13.3*,i,-9.97*,56.0%*,i,42.5%*,129.7*,0.154*
Cc1ccc2[nH]nc(C(=O)N3CCCC(C(=O)c4ccc(Cl)cc4)C3)c2c1 (centres undefined),i,-2.9,i,i,i,i,i,i,/,/
CCCOC(=O)c1ccc(NC(=O)c2ccccc2[N+](=O)[O-])cc1,i,-5.2,-8.18*,i,-8.8*,48.5%*,i,i,104.7*,i
CC(C)(C)n1nnnc1C(c1cccs1)N1CCCC2(CCCCC2)C1 (centres undefined),i,-5.2,-17.1*,i,-9.13*,40.0%*,i,39.5%*,125.3*,0.13*
CCOc1ccc(NS(=O)(=O)c2ccc(C(=O)N3CCCCCC3)cc2)cc1,i,-10.9,i,i,i,i,i,i,/,/
CCCCCCCC(=O)NNC(=O)c1c(O)c2ccccc2n(CCC)c1=O,i,-7.1,i,i,i,i,i,i,/,/
CN(C)S(=O)(=O)c1ccc(Cl)c(NC(=O)CSc2nnnn2-c2ccc(O)cc2)c1,i,-2.0,-12.5*,i,-9.02*,50.5%*,i,27.5%*,95.7*,i
CC(=O)c1ccc(C(=O)N2CCCC(C(=O)c3cc(F)ccc3F)C2)s1 (centres undefined),i,-11.8,i,i,i,/,/,/,/,/
CSc1nc(Cl)c(Cc2ccc(OC(C)C)cc2)c(N(C)C)n1,i,-19.8,-8.39*,i,-8.75*,i,i,38.5%*,134.3*,0.133*
